Columns and labels:
[1] = target: T1, SufBC (Thermotoga maritima, UniProt Q9X188); conditions: 50 mM Tris-HCl pH 7.5, 100 mM KCl, 5 mM MgCl2, 2 mM dithiothreitol, 20 °C
T1 sequence (Q9X188 1-246): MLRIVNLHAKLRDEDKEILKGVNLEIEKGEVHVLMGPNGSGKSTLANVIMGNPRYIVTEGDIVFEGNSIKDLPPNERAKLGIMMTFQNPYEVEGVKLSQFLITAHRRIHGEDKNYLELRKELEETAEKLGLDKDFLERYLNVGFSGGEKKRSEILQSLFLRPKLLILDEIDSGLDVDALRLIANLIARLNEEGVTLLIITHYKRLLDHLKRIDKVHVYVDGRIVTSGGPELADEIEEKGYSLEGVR
T1 sequence (Q9X189 1-464 partner): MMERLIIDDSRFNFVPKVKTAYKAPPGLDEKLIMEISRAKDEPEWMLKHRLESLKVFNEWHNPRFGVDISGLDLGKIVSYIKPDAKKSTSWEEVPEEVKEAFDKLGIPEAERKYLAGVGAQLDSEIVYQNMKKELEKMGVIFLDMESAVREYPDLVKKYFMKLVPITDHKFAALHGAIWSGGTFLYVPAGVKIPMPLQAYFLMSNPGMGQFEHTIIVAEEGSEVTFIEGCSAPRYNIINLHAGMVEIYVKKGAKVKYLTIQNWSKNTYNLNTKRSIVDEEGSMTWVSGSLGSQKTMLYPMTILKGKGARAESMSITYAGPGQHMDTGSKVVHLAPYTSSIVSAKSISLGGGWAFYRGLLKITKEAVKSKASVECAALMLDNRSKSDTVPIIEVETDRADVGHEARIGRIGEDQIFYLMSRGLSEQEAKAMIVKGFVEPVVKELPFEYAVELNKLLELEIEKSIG

[2] = target: T1, SufBC; assay: stopped-flow ADP dissociation trapped by MDCC-ParM; type: binding; conditions: 50 mM Tris-HCl pH 7.5, 100 mM KCl, 5 mM MgCl2, 2 mM dithiothreitol, 20 °C
Method in brief: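 SufBC (13 μM) was preincubated with 4 μM ADP in one stopped-flow syringe. It was rapidly mixed with 80 or 160 μM MDCC-ParM ADP sensor, which traps ADP released from SufBC. ADP dissociation was read from the change in MDCC fluorescence over time.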

| rate constant (ADP dissociation) [2] | Structure (SMILES) | single-turnover stopped-flow, MDCC-PBP and MDCC-ParM sensors [1] |
| --- | --- | --- |
| – | Nc1ncnc2c1ncn2[C@@H]1O[C@H](COP(=O)(O)OP(=O)(O)OP(=O)(O)O)[C@@H](O)[C@H]1O [ATP] | study ADP and Pi release during a single turnover of ATP hydrolysis by SufBC |
| 0.046 s⁻¹ | Nc1ncnc2c1ncn2[C@@H]1O[C@H](COP(=O)(O)OP(=O)(O)O)[C@@H](O)[C@H]1O [ADP] | – |
